Screening data from PubChem.
MEKK2 WT-MEK5 – raises or lowers MEK5 binding to wildtype human MEKK2 PB1 domain; bead flow cytometry, Alexa488-MEK5 binding to MEKK2 WT; actives lie on both sides; binding response (% of control), % at 10 µM; actives 1.1% (n = 290,000); in the data active means binding response below about 67% or above about 130%
Efflux pump mplx – inhibitors of Candida antifungal efflux pumps expressed in yeast; actives 0.44% (n = 330,000); AID 485275; inhibition, % at 10 µM; S. cerevisiae Candida pump triplex, Nile Red efflux;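 active means plate passing quality check with inhibition over a set limit, or well fluorescence over plate mean plus 4 SD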;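 further: Nile Red retained in pooled yeast measured as flow cytometry median fluorescence; 0% = buffer negative control and 100% = Enniatin B positive control; higher means more Nile Red kept so more efflux inhibition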
ABCB1 block – human ABCB1 inhibition, ABCG2 as counter-screen | inhibition, % at 6.6 µM | AID 1326 | CCRF-Adr cells, JC-1 efflux, flow cytometry | actives 0.067% (n = 190,000); in the data active means inhibition above about 40%;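 further: 0% = vehicle and 100% = reference inhibitor; higher value means more JC-1 retained so stronger ABCB1 efflux block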
MEKK3 PB1 HTS – raises or lowers MEK5 binding to the human MEKK3 PB1 domain; Q99759; bead-based flow cytometry, Alexa488-MEK5 binding to MEKK3; actives lie on both sides; 0 = blocked by unlabeled MEK5, 100 = vehicle; binding response (% of control), % at 10 µM; actives 1.4% (n = 290,000);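 active means binding response more than 3 SD above or below the average of its plate-row segment, actives on both sides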;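 further: Alexa488 bead fluorescence after subtracting the streptavidin-only scavenger bead signal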
Target sequence (Q99759 whole entry, looked up, the tested form may be a part): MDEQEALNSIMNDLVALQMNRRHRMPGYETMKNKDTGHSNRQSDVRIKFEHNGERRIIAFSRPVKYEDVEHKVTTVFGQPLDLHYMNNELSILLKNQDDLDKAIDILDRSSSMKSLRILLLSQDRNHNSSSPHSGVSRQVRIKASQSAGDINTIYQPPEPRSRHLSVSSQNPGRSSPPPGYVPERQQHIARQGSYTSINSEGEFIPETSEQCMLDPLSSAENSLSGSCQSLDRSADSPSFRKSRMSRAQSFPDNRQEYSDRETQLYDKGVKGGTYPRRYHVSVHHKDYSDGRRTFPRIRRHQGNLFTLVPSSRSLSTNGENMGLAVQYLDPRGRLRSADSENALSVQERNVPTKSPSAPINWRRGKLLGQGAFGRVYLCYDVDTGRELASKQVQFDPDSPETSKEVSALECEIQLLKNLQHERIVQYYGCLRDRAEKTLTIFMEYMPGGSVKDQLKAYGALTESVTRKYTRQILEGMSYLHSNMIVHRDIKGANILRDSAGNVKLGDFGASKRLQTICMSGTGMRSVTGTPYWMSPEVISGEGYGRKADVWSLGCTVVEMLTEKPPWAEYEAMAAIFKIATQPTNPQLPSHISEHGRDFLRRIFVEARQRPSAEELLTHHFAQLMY
MEKK2 mut-MEK5 – signal of MEK5 binding to mutant human MEKK2 PB1 domain; bead flow cytometry, Alexa488-MEK5 binding to MEKK2 mutant; AID 1530; actives 0.35% (n = 290,000); percent response, % at 10 µM; in the data active means percent response above about 24%, passing the limit was not always enough
ABCG2 block – inhibitors of human ABCG2 transporter, ABCB1 counter-screen; Q9UNQ0; IgMXP3 cells, JC-1 efflux, flow cytometry; inhibition, % at 6.6 µM; actives 0.1% (n = 190,000); AID 1325;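 active means inhibition above 80%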;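 further: 0% = DMSO and 100% = nicardipine control wells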
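Incubation: cells with compound and JC-1, 10 min at 25 °C, rotating, no wash / Test system: IgMXP3 (ABCG2) plus far-red-tagged CCRF-Adr (ABCB1) cells / Compound dosing: one concentration, 6.6 µM final / Also added: JC-1 fluorescent substrate / Evaluation: efflux inhibition in percent versus controls / Detection: flow cytometry, 530 nm JC-1 signal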
MEKK2wt confirm – raises or lowers MEK5 binding to wildtype human MEKK2, retest. shares compounds with MEKK3 PB1 HTS. bead flow cytometry, Alexa488-MEK5 binding to MEKK2 WT; actives lie on both sides. binding response (% of control), % at 10 µM. actives 2.4% (n = 5,900); in the data active means binding response below about 16% or above about 210%; inactive means in between
MEKK2mut-MEK5 – signal of MEK5 binding to mutant human MEKK2, retest | shares compounds with MEKK3 PB1 HTS | bead flow cytometry, Alexa488-MEK5 binding to MEKK2 mutant | percent response, % at 10 µM | actives 2% (n = 5,900); in the data active means percent response mostly above about 71%, no sharp cut-off; inactive means mostly below about 38%;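 further: higher means compound restores mutant binding toward wildtype level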
MEKK3-MEK5 inh – MEKK3-MEK5 PB1 inhibition, single concentration confirmation | shares compounds with MEKK3 PB1 HTS | bead flow cytometry, Alexa488-MEK5 binding to MEKK3; hits give low values | binding response (% of control), % at 10 µM | actives 1.8% (n = 5,900) | AID 1894;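 active means binding response below 72% of control, or above a set upper limit, though filed actives all read lower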;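 further: 100% = DMSO only wells and 0% = binding blocked by excess unlabeled MEK5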
Active calls of the source: *; / = no result shown; [ ] = remark or other dose. The list is not random: actives were taken first. Their share in the collection is about 2.5%.

SMILES	MEKK2 WT-MEK5	Efflux pump mplx	ABCB1 block	MEKK3 PB1 HTS	MEKK2 mut-MEK5	ABCG2 block	MEKK2wt confirm	MEKK2mut-MEK5	MEKK3-MEK5 inh
CCN(CC)C(=O)CN(c1cc(Cl)ccc1OC)S(C)(=O)=O	101	0	2	100	2	26	/	/	/
COc1ccc(OC)c(/C=N/NC(=O)CCc2c(C)n[nH]c2C)c1	76	0	/	71	-14	/	/	/	/
NS(=O)(=O)c1ccc(NC(=O)COC(=O)C2CCCCC2)cc1	94	0	0	92	-1	-1	/	/	/
Cc1nc(C)n(CC(=O)N2CCCC(C(=O)c3cccc4ccccc34)C2)n1 (stereo not drawn)	102	0	2	103	7	3	/	/	/
COc1ccc(CNc2ncnc3cc(Cl)ccc23)cc1OC	101	/	1	101	5	5	/	/	/
O=C(/C=C/c1ccccc1Cl)NCCc1ccc(F)cc1	107	1	0	105	1	8	/	/	/
COc1ccc(C(=O)C[n+]2ccccc2C)cc1	108	0	1	143*	1	1	104	7	105
C/C(=N\NC(=S)Nc1cccc(C)c1)c1ccccc1	101	0	1	102	6	6	/	/	/
O=C(Cn1cnc2ccccc2c1=O)N1CCN(c2ccccc2)CC1	104	0	1	122*	6	1	102	1	103
Cc1ccc(-n2nc3c(c2NC(=O)c2ccco2)CS(=O)(=O)C3)cc1C	101	0	/	102	6	/	/	/	/
COc1ccc2c(C)cc(SCC#N)nc2c1	58*[inhibitor]	0	0	102	38*	2	101	-8	103
NS(=O)(=O)c1ccc(NCCCn2ccnc2)c([N+](=O)[O-])c1	105	0	/	104	9	/	/	/	/
NS(=O)(=O)c1ccc(CCNCc2cc(Br)ccc2OCc2ccccc2F)cc1	133	0	5	95	21	10	/	/	/
CSc1cccc(NC(=S)N(CCCN2CCCC2)Cc2cccn2Cc2ccc(Cl)cc2)c1	270*	0	1	113	94*	2	245*	77*	111
COc1ccc2nc(NC(=O)Cn3cnc4ccccc4c3=O)sc2c1	49*[inhibitor]	0	/	68*[inhibitor]	-31	/	102	2	100
CC(=O)Nc1ccc(S(=O)(=O)N[C@@H](C)C(=O)OCc2ccc(Cl)cc2)cc1	107	0	0	144*	0	5	107	0	102
COc1cccc(-n2nnnc2SCC(=O)Nc2nc3c(s2)CCCC3)c1	108	0	0	105	4	6	/	/	/
CCc1ccc(/C(C)=N/NC(=O)CNC(=O)/C=C/c2ccco2)cc1	/	0	/	/	/	/	/	/	/
COc1ccc(CN(C)CC(=O)NC2CCCc3ccccc32)cc1OC (stereo not drawn)	93	0	0	95	-10	3	/	/	/
CC(C)c1ccc(NC(=S)N(C)CCc2ccccn2)cc1	103	0	-2	101	0	-15	/	/	/
O=C(c1ccccc1Cl)N1CCN(c2ncccn2)CC1	/	0	/	/	/	/	/	/	/
Cc1ccc(S(=O)(=O)N=Nc2c(O)[nH]c3ccccc23)cc1	121	0	0	126*	6	-1	104	4	105
CCCCC(=O)N(c1ccc(C)c(C)c1)C1C=CS(=O)(=O)C1 (stereo not drawn)	-7.0*[inhibitor]	0	0	1.0*[inhibitor]	-22	0	99	-5	101
OCC1(CCOc2ccccc2)CCN(CC2=Cc3cc(Cl)ccc3OC2)CC1	153*	0	0	109	7	1	137	15	107
O=c1[nH]c(C2CCN(S(=O)(=O)c3ccc4c(c3)OCCO4)CC2)nc2c1nnn2Cc1c(F)cccc1Cl	103	0	/	101	2	/	/	/	/
SMILES	MEKK2 WT-MEK5	Efflux pump mplx	ABCB1 block	MEKK3 PB1 HTS	MEKK2 mut-MEK5	ABCG2 block	MEKK2wt confirm	MEKK2mut-MEK5	MEKK3-MEK5 inh
COc1cc2ccccc2cc1C(=O)N1CCN(C(C)=O)CC1	96	1	/	93	-6	/	/	/	/
COC(=O)C1=C(C)N(Cc2ccccc2)C(=NCc2cccc(C(F)(F)F)c2)N[C@H]1c1cccc(F)c1	208*	/	/	108	89*	/	221*	64	108
CCC(CC)n1[nH]c(=O)cc1N	124	0	0	128*	11	2	95	-4	98
CCOc1ccc(NC(=O)CN(C)C(=O)c2ccc(N3CCCC3)c([N+](=O)[O-])c2)cc1OCC	/	0	/	/	/	/	/	/	/
COc1ccccc1C1CC(c2cccc(NS(C)(=O)=O)c2)=NN1S(=O)(=O)c1ccccc1 (stereo not drawn)	91	0	/	88	-14	/	/	/	/
CCCC(=O)Nc1ccc(Cc2ccc(NC(=O)CCC)c(C(=O)O)c2)cc1C(=O)O	104	0	2	102	6	5	/	/	/
Cc1ccccc1-n1nc(C)c2cc(C(=O)N3CCOCC3)sc21	211*	0	1	103	32	5	103	7	106
CCN1/C(=C/C=C/C=C/C=C/c2sc3ccccc3[n+]2CC)Sc2ccccc21	72*[inhibitor]	0	/	30*[inhibitor]	-15	/	136	60	61*
O=C(NCCc1c[nH]c2ccccc12)C(=O)NCC(c1ccco1)N1CCN(c2ccccc2)CC1 (stereo not drawn)	104	0	3	100	-1	11	/	/	/
Cc1ccc(S(=O)(=O)c2nc(N3CCOCC3)sc2Cl)cc1	119	0	2	124*	7	4	106	1	110
Cc1nc2cc(NC(=O)N3CC4(C)CC3CC(C)(C)C4)ccc2n1C (stereo not drawn)	-2.0*[inhibitor]	0	0	2.0*[inhibitor]	-29	0	106	4	101
Cc1cc(NCc2ccccc2)c2ccccc2n1	149*	0	/	111	8	/	116	9	103
Cc1cccc(NC(=O)c2cc(-c3cccnc3)nc3c(C)cccc23)n1	99	0	/	99	-3	/	/	/	/
CSc1ncccc1C(=O)Nc1cccc(S(=O)(=O)N(C)c2ccccc2)c1	/	0	/	/	/	/	/	/	/
CCN(CC(=O)NCc1ccc(F)cc1)C(=O)/C=C/c1ccc(S(=O)(=O)N(CC)CC)cc1	104	0	/	103	-4	/	/	/	/
Oc1ccccc1-c1cc(-c2ccco2)[nH]n1	96	0	-1	103	-1	7	/	/	/
C=CCOC(=O)N1CCN(c2cccc(C(F)(F)F)c2)CC1	104	0	0	106	1	5	/	/	/
